dFosB act = activators of delta FosB homodimer, primary screen, biochemical, fluorescence polarization, TAMRA-CDK5 oligo, single point. Protein FosB (Mus musculus), P13346. purified delta FosB; percent of positive-control signal above neutral wells. activation, % at 25 µM. 0.99% of 340,000 active. AID 493131, 2011;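 active = mean activation above about 17%, with every replicate also reaching it, limit read from the data, passing the limit was not always enough; inconclusive = only one of the two conditions met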
IMP-1 inh-1 = IMP-1 metallo-beta-lactamase inhibitors, primary screen, biochemical, epi-absorbance readout, Pseudomonas aeruginosa enzyme; metallo-beta-lactamase IMP-1 (Pseudomonas aeruginosa); 0.45% of 290,000 active; inhibition, % at 5.6 µM; purified IMP-1, nitrocefin hydrolysis, epi-absorbance fluorescence; AID 1556, 2009;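 active = inhibition above the mean plus 3 SD of all compounds in the same screening run, cut at about 4.5% in these data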;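 note: 0% = IMP-1 with DMSO and 100% = DMSO wells lacking enzyme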
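System – purified recombinant IMP-1 beta-lactamase · Input – IMP-1 dispensed at 0.2 nM · Timing – 15 min preincubation plus 25 min reaction at 25 °C · Signal – Epi-absorbance fluorescence, 480 nm excitation, 530 nm emission · Measure – percent IMP-1 inhibition derived from blank-referenced optical density · Controls – Enzyme-plus-DMSO low control, enzyme-free DMSO high control · Replication – singlicate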
HTR2A ag = mouse Htr2a agonists via beta-arrestin recruitment, primary screen, cell-based, luminescence; 5-hydroxytryptamine receptor 2A (Mus musculus), P35363; CHO-K1 mHTR2A beta-arrestin complementation; percent of 30 µM serotonin response; activation, % at 7.6 µM; 0.66% of 360,000 active; AID 624169, 2012;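 active = activation above a run cutoff, the mean activation of all tested compounds plus 3 SD, cut at about 14% in these data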;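 note: 0% = plate median of compound wells and 100% = 30 µM serotonin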
Target sequence (P35363 whole entry, looked up): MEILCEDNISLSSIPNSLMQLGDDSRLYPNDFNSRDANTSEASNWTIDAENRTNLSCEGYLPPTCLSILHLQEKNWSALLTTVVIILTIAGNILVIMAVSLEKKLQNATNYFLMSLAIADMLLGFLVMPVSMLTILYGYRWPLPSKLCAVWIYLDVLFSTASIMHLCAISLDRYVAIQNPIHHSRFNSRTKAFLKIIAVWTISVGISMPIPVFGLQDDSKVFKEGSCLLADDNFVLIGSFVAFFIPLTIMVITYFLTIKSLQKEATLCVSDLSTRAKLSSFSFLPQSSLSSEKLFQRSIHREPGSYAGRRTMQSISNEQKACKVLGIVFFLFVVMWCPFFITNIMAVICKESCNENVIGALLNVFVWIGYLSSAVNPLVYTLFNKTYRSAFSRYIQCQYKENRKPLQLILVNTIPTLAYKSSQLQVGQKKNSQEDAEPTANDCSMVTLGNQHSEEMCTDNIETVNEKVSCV
VIM-2 inhibitor = VIM-2 metallo-beta-lactamase inhibitors, primary screen, biochemical, epi-absorbance readout, Pseudomonas aeruginosa enzyme | purified VIM-2, nitrocefin hydrolysis, epi-absorbance fluorescence | 0.89% of 290,000 active | inhibition, % at 5.6 µM;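 active = inhibition above the mean of all tested compounds plus 3 SD, cutoff set per screening run, cut at about 7.5% in these data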;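 note: red hydrolysis product quenches plate fluorescence so inhibitors raise well fluorescence; 0% = enzyme with DMSO and 100% = DMSO without enzyme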
IMP-1 inh-2 = IMP-1 metallo-beta-lactamase inhibitors, confirmation, selectivity assay for selective VIM-2 inhibitor project, biochemical, epi-absorbance readout, triplicate. purified IMP-1, nitrocefin hydrolysis, epi-absorbance fluorescence. inhibition, % at 5.6 µM. AID 1856, 2009. 1,300 tested, under 10 active. shares compounds with VIM-2 inhibitor; call rule not given here;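 note: 0% = enzyme with vehicle and 100% = vehicle without enzyme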
VIM-2 FRET inh = VIM-2 inhibitors in FRET format, confirmation, artefact control for selective VIM-2 inhibitor project, biochemical, epi-absorbance artifact exclusion. shares compounds with VIM-2 inhibitor. purified VIM-2, CCF2 FRET substrate hydrolysis. inhibition, % at 5.6 µM. 23% of 1,300 active. AID 1857, 2009;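 active = inhibition above the mean of all tested compounds plus 3 SD, cut at about 19% in these data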;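 note: 0% = VIM-2 plus DMSO and 100% = no enzyme wells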
TEM-1 counter-1 = TEM-1 serine beta-lactamase inhibitors, counter-screen for VIM-2 inhibitor project, biochemical, epi-absorbance, HTS; shares compounds with VIM-2 inhibitor; Purified TEM-1, nitrocefin hydrolysis, epi-absorbance fluorescence; inhibition, % at 5.6 µM; 3% of 1,300 active; AID 1866, 2009;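 active = inhibition above that campaign's mean inhibition plus 3 SD, cut at about 0.46% in these data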;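 note: 0% = TEM-1 with DMSO and 100% = TEM-1 with 100 µM potassium clavulanate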
VIM-2 inh conf = VIM-2 metallo-beta-lactamase inhibitors, confirmation, biochemical, epi-absorbance, hits shared with IMP-1 screen | 96% of 1,300 active | inhibition, % at 5.6 µM | shares compounds with VIM-2 inhibitor | purified VIM-2, nitrocefin hydrolysis;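 active = inhibition of the VIM-2 beta-lactamase enzyme above about 11% from the earlier first-round screen, limit read from the data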;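 note: 0% = VIM-2 with DMSO and 100% = buffer wells without enzyme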
VIM-2 inh confirm = P. aeruginosa VIM-2 enzyme inhibition – biochemical, epi-absorbance, HTS, confirmation; shares compounds with IMP-1 inh-1; purified VIM-2 enzyme, nitrocefin absorbance; inhibition, % at 5.6 µM; 73% of 200 active; AID 1860, 2009; in the data active = inhibition above about 8%;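 note: 0% = enzyme with vehicle and 100% = no enzyme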
TEM-1 counter-2 = Serine beta-lactamase TEM-1 inhibition, biochemical epi-absorbance counter-screen for IMP-1/VIM-2 inhibitor program; shares compounds with IMP-1 inh-1; TEM-1 beta-lactamase, nitrocefin absorbance inhibition; inhibition, % at 5.6 µM; 50% of 200 active; AID 2184, 2009; in the data active = inhibition above about 0.66%
IMP-1 inh conf = IMP-1 metallo-beta-lactamase inhibitors, confirmation, biochemical, epi-absorbance, hits shared with VIM-2 screen; inhibition, % at 5.6 µM; shares compounds with IMP-1 inh-1; 60% of 200 active; purified IMP-1 enzyme, absorbance substrate hydrolysis; in the data active = inhibition above about 4.9%;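 note: 0% = enzyme with vehicle and 100% = vehicle without enzyme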
* marks the source's active call; other numbers are inactive results; ? = inconclusive; . = no result shown. An excerpt weighted towards active compounds, which were near 2.5% of everything screened.

SMILES | dFosB act | IMP-1 inh-1 | HTR2A ag | VIM-2 inhibitor | IMP-1 inh-2 | VIM-2 FRET inh | TEM-1 counter-1 | VIM-2 inh conf | others
CC1CN1P(=O)(Oc1ccccc1)N1CC1C (stereo not drawn) | -5.9 | . | -2.3 | . | . | . | . | .
CC(N)Cc1c[nH]c2c1ccc1ccccc12 (stereo not drawn) | 2.5 | -2.6 | -8.8 | -3.5 | . | . | . | .
Cc1cccc(CCNCc2cc3cc(C)cc(C)c3[nH]c2=O)c1 | 3.1 | 1.1 | 3.5 | 2.7 | . | . | . | .
O=[N+]([O-])c1ccc(N2CCCC2)cc1N/N=C1\CN2CCC1CC2 | -5.4 | -4.2 | -4.6 | 12.6* | -3.2 | 31.9* | -9.5 | 25.5*
O=[N+]([O-])c1ccc(N2CCNCC2)cc1NC1CC1 | . | -0.4 | . | 0.6 | . | . | . | .
CN1CCc2cc3c(c4c2C1Cc1ccccc1-4)OCO3 (stereo not drawn) | 8.6 | 3.2 | -0.7 | 19.2* | -2.5 | -6.9 | -4.7 | 11.5*
c1ccc2c(CN3CCCCCC3)c[nH]c2c1 | 0.3 | -0.3 | -5.4 | 0.6 | . | . | . | .
CN1CCN(c2ccc(N)cc2)CC1 | ? | -9.3 | -0.6 | 37.1* | -8.0 | -0.7 | -6.4 | 59.2*
CCOC(=O)[C@]12Cc3cc(Cl)ccc3[C@H]1N(C(C)C)C(=O)c1ccccc12 | . | . | 7.5 | . | . | . | . | .
Cc1cc(OCC(=O)NC(Cc2ccc(Cl)cc2)C(=O)O)c2c3c(c(=O)oc2c1)CCCC3 (stereo not drawn) | -15.9 | -0.7 | 3.5 | 33.5* | -0.8 | 46.6* | 0.6* | 37.1*
OC(CNCCc1c[nH]c2ccccc12)C(F)(F)F (stereo not drawn) | 3.4 | -1.2 | -2.6 | -1.8 | . | . | . | .
Fc1cccc(-c2ccc3c(c2)CN(C(=S)NCCc2ccccc2)Cc2cnnn2-3)c1 | . | . | -6.2 | . | . | . | . | .
Nc1c(C(=O)NCCN2CCOCC2)c2nc3ccccc3nc2n1Cc1ccco1 | 4.0 | -1.8 | 8.8 | 15.0* | -2.8 | -19.1 | -4.9 | 29.3*
COc1ccc(OC)c(CN2CCN(C(=O)Cc3ccccc3)CC2)c1 | -3.1 | -0.8 | -1.0 | 0.3 | . | . | . | .
Cn1nc(-c2ccc(OCC(=O)N3CCN(Cc4ccccc4)CC3)cc2)c2ccccc2c1=O | -12.7 | -1.3 | 3.3 | 13.1* | -2.5 | 4.9 | -4.5 | 28.0*
COc1cc(CNCCc2c[nH]c3ccccc23)cc(OC)c1OC | . | . | -3.6 | . | . | . | . | .
Cc1cc(OCC(=O)NCc2ccncc2)c2c3c(c(=O)oc2c1)CCC3 | -12.7 | -2.5 | 3.9 | 71.5* | -3.2 | 1.7 | -11.1 | 78.2*
O=c1cc(C(F)(F)F)c2cc3c4c(c2o1)CCCN4CCC3 | -4.9 | 7.8* | 0.2 | 8.5* | . | . | . | . | VIM-2 inh confirm=34.7*;TEM-1 counter-2=52.4*;IMP-1 inh conf=26.4*
S=C(NCCc1ccccc1)N1Cc2ccccc2-n2nncc2C1 | . | . | -6.3 | . | . | . | . | .
CCN1CCN(c2ccc(N)cc2)CC1 | 2.1 | -7.5 | -6.6 | 37.8* | -9.0 | -3.3 | -6.4 | 27.0*

High-throughput results as filed in PubChem.
